# Measured values from different studies.
# Each line is one published result; the experiments were not run side by side.
# Target: SRSF protein kinase 2 (SRPK2, Homo sapiens, UniProt P78362)
Compound,test,conditions,quantity,value
CN1CCC2(CC1)NC(=O)c1c(c3ccc(Cl)c(Cl)c3n1C)C2C#N (racemic),"thermal stability, DSF",10 µM,ΔTm,0.7 °C
O=C1Nc2ccc(Cl)cc2C1=Cc1cc(Cl)c(O)c(Cl)c1,cell-free assay,0.5 µM,remaining signal,95.2%
CO[C@@H](C)c1c(Nc2ccc([C@H](N(C)C(=O)C3CCS(=O)(=O)CC3)C(F)(F)F)cc2)cnc2cc(Cl)nn12,"cell-free assay, competition with immobilised ligand",1 µM,remaining binding,100%
CCN(CC)CCNC(=O)c1c(C)[nH]c(/C=C2\C(=O)Nc3ccc(F)cc32)c1C,"enzyme activity, inhibitor",0.3 µM,inhibition,6%
O=C(Nc1cnn(-c2csc(C(=O)NC3COC3)c2)c1)Nc1ccccc1Cl,"enzyme activity, inhibitor",5 µM,remaining activity,95.6%
N#CC1c2c([nH]c3c(Cl)c(Cl)ccc23)C(=O)NC12CCCCC2 (racemic),"thermal stability, DSF",10 µM,ΔTm,0.7 °C
CC/C(=N\NC(=O)NCc1cccc(O)c1)c1ccc(O)c(C)c1O,"enzyme activity, inhibitor",0.1 µM,inhibition,-2.2%
Cn1c2c(c3ccc(Cl)c(Cl)c31)C(C#N)C(C)(C)NC2=O (centres unmarked),"thermal stability, DSF",10 µM,ΔTm,0.6 °C
O=C(Nc1cnn(-c2csc(C(=O)NC3COC3)c2)c1)Nc1c(F)cccc1Cl,"enzyme activity, inhibitor",5 µM,remaining activity,94%
CCCOc1ccc(OC)c(F)c1C(=O)c1ccc(C(=O)N[C@@H]2CNC[C@H]2NC(=O)c2ccc3[nH]ncc3c2)cc1,"enzyme activity, inhibitor",10 µM,remaining activity,93%
C[C@@H]1CCN(C(=O)CC#N)C[C@@H]1N(C)c1ncnc2[nH]ccc12,"cell-free assay, inhibitor",0.5 µM,remaining signal,90.7%
COc1cc(-c2cc(-c3ccc(N4CCNCC4)cc3)cnc2C)cc(OC)c1OC,"enzyme activity, inhibitor",1 µM,inhibition,2%
CNC(=O)Nc1ccc2c(c1)[C@@]1(CC2)OC(=O)N(CC(=O)N(Cc2ccc(F)cc2)[C@@H](C)C(F)(F)F)C1=O,"cell-free assay, competition with immobilised ligand",1 µM,remaining binding,100%
Cc1ccc(Nc2nccc(N(C)c3ccc4c(C)n(C)nc4c3)n2)cc1S(N)(=O)=O,"enzyme activity, inhibitor",0.3 µM,inhibition,-9%
COc1cc2ncnc(Nc3ccc(Oc4ccccc4)c(C)c3C)c2cc1OC,"enzyme activity, inhibitor",1 µM,inhibition,-3%
CN1CCN(c2cnc3c(C4CCN(C(=O)c5ccc(OC(F)(F)F)cc5N)CC4)ncnc3c2)CC1,"cell-free assay, competition with immobilised ligand",1 µM,remaining binding,78%
CCC1(CC)NC(=O)c2c(c3ccc(Cl)c(Cl)c3n2C)C1C#N (centres unmarked),"thermal stability, DSF",10 µM,ΔTm,0.1 °C
C[C@@H]1CN(c2cc(-c3n[nH]c4ccc(OC5(C)CC5)cc34)ncn2)C[C@H](C)O1,"cell-free assay, competition with immobilised ligand",0.1 µM,remaining binding,79%
CC(C1CC1)n1cnc2c(NCc3cccc(C(F)(F)F)c3)nc(NCCN(C)C)nc21 (centres unmarked),"enzyme activity, inhibitor",5 µM,inhibition,> 50%
Cn1c2c(c3ccccc31)C(C#N)C(C)(C)NC2=O (centres unmarked),"thermal stability, DSF",10 µM,ΔTm,0 °C
CNC(=O)c1ccc(Nc2ncc(C(F)(F)F)c(NCc3nccnc3N(C)S(C)(=O)=O)n2)cc1,"cell-free assay, competition with immobilised ligand",0.1 µM,remaining binding,100%
CCN(CC)c1ccc(C2=NNC(=O)CC2C)cc1[N+](=O)[O-] (centres unmarked),"enzyme activity, inhibitor",10 µM,remaining activity,100%
Cc1cc(NC(=O)c2cccc3cc(-c4cccc5[nH]nc(N)c45)ccc23)ccc1F,"enzyme activity, inhibitor",0.1 µM,activity vs control,103%
O=C(NS(=O)(=O)c1ccc(NCC2CCOCC2)c([N+](=O)[O-])c1)c1ccc(N2CCN(Cc3ccc(C(F)(F)F)cc3-c3ccc(Cl)cc3)CC2)cc1Oc1cnc2[nH]ccc2c1,"cell-free assay, competition with immobilised ligand",1 µM,remaining binding,100%
Cn1c2c(c3ccc(Cl)c(Cl)c31)C(C#N)C1(CCOCC1)NC2=O (centres unmarked),"thermal stability, DSF",10 µM,ΔTm,0.2 °C
CC(C)(C)c1nc(-c2cccc(NS(=O)(=O)c3c(F)cccc3F)c2F)c(-c2ccnc(N)n2)s1,"enzyme activity, inhibitor, radiometric",1 µM,remaining activity,111%
O=C1NC(=O)c2cc(Nc3ccc(F)cc3)c(Nc3ccc(F)cc3)cc21,cell-free assay,0.5 µM,remaining signal,92.3%
Cc1cc(-n2nc(Cc3cc(F)cc(C(F)(F)F)c3)nc2C)ccc1C(N)=O,"cell-free assay, competition with immobilised ligand",1 µM,remaining binding,100%
CCOc1cc(-c2nncn2C)ccc1Nc1ncc2cc(C)nc(NCC(C)(C)C)c2n1,"enzyme activity, inhibitor, FRET",1 µM,inhibition,< 15%
Cc1cnc(NC2CCOCC2)nc1-n1cnc(C(=O)NC(CN)c2cc(F)cc(Cl)c2)c1 (centres unmarked),"enzyme activity, inhibitor, radiometric",1 µM,remaining activity,101%
CNCc1ccccc1-c1csc([C@@H](C)Nc2nc(C)nc3cc(OC)c(OC)cc23)c1,"cell-free assay, competition with immobilised ligand",1 µM,remaining binding,61%
CNC(=O)c1cc(Oc2ccc(NC(=O)Nc3ccc(Cl)c(C(F)(F)F)c3)cc2)ccn1,"enzyme activity, inhibitor",0.3 µM,inhibition,2%
